Experimental data reported in ChEMBL document CHEMBL4433267, “Symmetry-based ligand design and evaluation of small molecule inhibitors of programmed cell death-1/programmed death-ligand 1 interaction” (Bioorg Med Chem Lett, 2019).
Active and inactive are the calls of the source. The rule behind the calls is not given here.

Biological target: T1, Programmed cell death 1 ligand 1 (Homo sapiens, UniProt Q9NZQ7)
Assay: Binding affinity to FC-tagged human PDL1 by SPR assay
Method in brief: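 Surface plasmon resonance against hPD-L1, reported as equilibrium dissociation constant (K_D).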

T1 sequence (Q9NZQ7 whole entry): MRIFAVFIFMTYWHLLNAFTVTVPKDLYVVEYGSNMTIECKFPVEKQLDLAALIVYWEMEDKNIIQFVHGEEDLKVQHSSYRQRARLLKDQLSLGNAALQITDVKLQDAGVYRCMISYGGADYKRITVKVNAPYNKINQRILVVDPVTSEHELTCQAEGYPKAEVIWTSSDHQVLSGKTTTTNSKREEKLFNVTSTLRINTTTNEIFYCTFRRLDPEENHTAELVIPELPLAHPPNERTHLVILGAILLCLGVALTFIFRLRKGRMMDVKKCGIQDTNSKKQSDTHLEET

SMILES	Kd [nM]
COc1cc(OCc2cccc(-c3cccc(COc4ccc(CN[C@H](CO)C(=O)O)c(OCc5cncc(C#N)c5)c4)c3C)c2C)ccc1CN[C@H](CO)C(=O)O	0.21
Cc1c(COc2cccc(OCc3cncc(C#N)c3)c2)cccc1-c1cccc(COc2ccc(CN[C@H](CO)C(=O)O)c(OCc3cncc(C#N)c3)c2)c1C	3.7
Cc1c(COc2ccc(CN[C@H](CO)C(=O)O)c(OCc3cncc(C#N)c3)c2)cccc1-c1cccc(COc2ccc(CN[C@H](CO)C(=O)O)c(OCc3cncc(C#N)c3)c2)c1	0.2
Cc1c(COc2ccc(CN[C@H](CO)C(=O)O)c(OCc3cncc(C#N)c3)c2)cccc1-c1cccc(COc2ccc(CN[C@H](CO)C(=O)O)c(OCc3cncc(C#N)c3)c2)c1C	0.019
Cc1ccccc1-c1cccc(COc2ccc(CN[C@H](CO)C(=O)O)c(OCc3cncc(C#N)c3)c2)c1C	3
Cc1c(COc2ccc(CN[C@H](CO)C(=O)O)c(OCc3cncc(C#N)c3)c2)cccc1-c1ccccc1	1.1
Cc1c(COc2ccc(CN[C@H](CO)C(=O)O)cc2)cccc1-c1cccc(COc2ccc(CN[C@H](CO)C(=O)O)c(OCc3cncc(C#N)c3)c2)c1C	0.29

Biological target: Programmed cell death protein 1/Programmed cell death 1 ligand 1 (Homo sapiens, UniProt Q9NZQ7)
Sequence (Q15116 whole entry): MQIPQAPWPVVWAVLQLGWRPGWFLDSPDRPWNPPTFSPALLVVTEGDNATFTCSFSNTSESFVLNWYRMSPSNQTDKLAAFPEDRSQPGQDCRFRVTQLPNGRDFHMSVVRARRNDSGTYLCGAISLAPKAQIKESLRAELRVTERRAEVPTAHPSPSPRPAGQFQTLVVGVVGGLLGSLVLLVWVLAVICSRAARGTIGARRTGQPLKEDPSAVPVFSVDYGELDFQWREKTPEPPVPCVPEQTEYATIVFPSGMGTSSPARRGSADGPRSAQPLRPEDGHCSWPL
Sequence (Q9NZQ7 whole entry): as the sequence (Q9NZQ7 whole entry) above
Assay: Inhibition of human PDL1 expressed in CHO-K1 cells co-expressing aAPC assessed as reduction in PDL1 interaction with human PD1 expressed in Jurkat T cells incubated for 18 hrs by Bio-Glo reagent based luminescence assay
Type: cell-based
Method in brief: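 In the PD-1/PD-L1 blockade bioassay, activity is expressed as EC50, with anti-PD-1 antibody as positive control.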

SMILES	EC50 [µM]
COc1cc(OCc2cccc(-c3cccc(COc4ccc(CN[C@H](CO)C(=O)O)c(OCc5cncc(C#N)c5)c4)c3C)c2C)ccc1CN[C@H](CO)C(=O)O	9.5
Cc1c(COc2cccc(OCc3cncc(C#N)c3)c2)cccc1-c1cccc(COc2ccc(CN[C@H](CO)C(=O)O)c(OCc3cncc(C#N)c3)c2)c1C	> 100
Cc1c(COc2ccc(CN[C@H](CO)C(=O)O)c(OCc3cncc(C#N)c3)c2)cccc1-c1cccc(COc2ccc(CN[C@H](CO)C(=O)O)c(OCc3cncc(C#N)c3)c2)c1	8.4
Cc1c(COc2ccc(CN[C@H](CO)C(=O)O)c(OCc3cncc(C#N)c3)c2)cccc1-c1cccc(COc2ccc(CN[C@H](CO)C(=O)O)c(OCc3cncc(C#N)c3)c2)c1C	1
Cc1c(COc2ccc(CN[C@H](CO)C(=O)O)c(OCc3cncc(C#N)c3)c2)cccc1-c1ccccc1	> 30

Biological target: T1, Programmed cell death 1 ligand 1
Assay: Induction of Flag-tagged human PDL1 dimerization assessed as shortening of retention time of PD-L1 at 12 uM incubated for 10 mins by size-exclusion chromatography

SMILES	Activity
Cc1c(COc2ccc(CN[C@H](CO)C(=O)O)c(OCc3cncc(C#N)c3)c2)cccc1-c1cccc(COc2ccc(CN[C@H](CO)C(=O)O)c(OCc3cncc(C#N)c3)c2)c1C	Active

Species: Homo sapiens
Assay: Induction of IFN-gamma secretion in human CD4+ T cells in presence of dendritic cells incubated for 7 days by AlphaLISA based mixed lymphocyte reaction assay
Type: functional, cell-based
Method in brief: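 CD4+ T cells were cultured 7 days, either alone or with monocyte-derived dendritic cells, with or without test agent; anti-PD-1 antibody was run as comparator. IFN-γ in culture supernatants was measured as the activation read-out. Mean ± SD is from experiments in triplicate.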

SMILES	Activity
Cc1c(COc2ccc(CN[C@H](CO)C(=O)O)c(OCc3cncc(C#N)c3)c2)cccc1-c1cccc(COc2ccc(CN[C@H](CO)C(=O)O)c(OCc3cncc(C#N)c3)c2)c1C	Dose-dependent effect
